Tests used:
Format in all cases: functional
CCRF-CEM = experiment: Anticancer activity against human CCRF-CEM cells after 48 hrs by sulforhodamine B assay
In short: (§1)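 NCI 60-cell-line screen. Cells grown in RPMI 1640 with 5% FBS and 2 mM L-glutamine, plated at 5000–40,000 cells/well, and preincubated 24 h at 37 °C under 5% CO2. Compounds were taken from DMSO stocks and tested at five final concentrations, 10^-4 to 10^-8 M, for 48 h. Cells were TCA-fixed, stained with 0.4% SRB, and read at 515 nm. GI50, TGI and LC50 were derived as log molar values.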

K562 = experiment: Anticancer activity against human K562 cells after 48 hrs by sulforhodamine B assay; settings: K562, 48 h; in short: as §1
MOLT-4 = experiment: Anticancer activity against human MOLT4 cells after 48 hrs by sulforhodamine B assay; settings: MOLT-4, 48 h; in short: as §1
SR = experiment: Anticancer activity against human SR cells after 48 hrs by sulforhodamine B assay
In short: (§2)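 NCI 60-cell-line panel; cells grown in RPMI 1640 with 5% FBS and 2 mM L-glutamine, plated at 5000–40,000 cells/well and preincubated 24 h at 37 °C, 5% CO2. Compounds came from DMSO stocks diluted in medium with gentamicin and were tested at five final concentrations, 10^-4 to 10^-8 M, for 48 h. Cells were fixed with TCA, stained with SRB and read at 515 nm. GI50, TGI and LC50 were derived as log molar values.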

A549 = experiment: Anticancer activity against human A549 cells after 48 hrs by sulforhodamine B assay; settings: A549, 48 h; in short: as §1
EKVX = experiment: Anticancer activity against human EKVX cells after 48 hrs by sulforhodamine B assay; in short: as §1
HOP-62 = experiment: Anticancer activity against human HOP62 cells after 48 hrs by sulforhodamine B assay; settings: HOP-62, 48 h; in short: as §1
HOP-92 = experiment: Anticancer activity against human HOP92 cells after 48 hrs by sulforhodamine B assay; settings: HOP-92, 48 h; in short: as §1
NCI-H322M = experiment: Anticancer activity against human NCI-H322M cells after 48 hrs by sulforhodamine B assay; in short: as §1
NCI-H460 = experiment: Anticancer activity against human NCI-H460 cells after 48 hrs by sulforhodamine B assay; settings: NCI-H460, 48 h; in short: as §1
COLO 205 = experiment: Anticancer activity against human COLO205 cells after 48 hrs by sulforhodamine B assay; settings: COLO 205, 48 h; in short: as §1
HCC 2998 = experiment: Anticancer activity against human HCC2998 cells after 48 hrs by sulforhodamine B assay; settings: HCC 2998, 48 h; in short: as §1
HCT-116 = experiment: Anticancer activity against human HCT116 cells after 48 hrs by sulforhodamine B assay; settings: HCT-116, 48 h; in short: as §1
KM12 = experiment: Anticancer activity against human KM12 cells after 48 hrs by sulforhodamine B assay; settings: KM12, 48 h; in short: as §1
SW-620 = experiment: Anticancer activity against human SW620 cells after 48 hrs by sulforhodamine B assay; settings: SW-620, 48 h; in short: as §2
SF-268 = experiment: Anticancer activity against human SF268 cells after 48 hrs by sulforhodamine B assay; settings: SF-268, 48 h; in short: as §1
SF-295 = experiment: Anticancer activity against human SF295 cells after 48 hrs by sulforhodamine B assay; settings: SF-295, 48 h; in short: as §1
SF-539 = experiment: Anticancer activity against human SF539 cells after 48 hrs by sulforhodamine B assay; settings: SF-539, 48 h; in short: as §1
SNB-19 = experiment: Anticancer activity against human SNB19 cells after 48 hrs by sulforhodamine B assay; settings: SNB-19, 48 h; in short: as §2
U-251 = experiment: Anticancer activity against human U251 cells after 48 hrs by sulforhodamine B assay; settings: U-251, 48 h; in short: as §2
LOX IMVI = experiment: Anticancer activity against human LOXIMVI cells after 48 hrs by sulforhodamine B assay; in short: as §1
M14 = experiment: Anticancer activity against human M14 cells after 48 hrs by sulforhodamine B assay; settings: M14, 48 h; in short: as §1
SK-MEL-2 = experiment: Anticancer activity against human SK-MEL-2 cells after 48 hrs by sulforhodamine B assay; settings: SK-MEL-2, 48 h; in short: as §1
SK-MEL-28 = experiment: Anticancer activity against human SK-MEL-28 cells after 48 hrs by sulforhodamine B assay; settings: SK-MEL-28, 48 h; in short: as §1
SK-MEL-5 = experiment: Anticancer activity against human SK-MEL-5 cells after 48 hrs by sulforhodamine B assay; settings: SK-MEL-5, 48 h; in short: as §1
UACC-257 = experiment: Anticancer activity against human UACC257 cells after 48 hrs by sulforhodamine B assay; settings: UACC-257, 48 h; in short: as §2
UACC-62 = experiment: Anticancer activity against human UACC62 cells after 48 hrs by sulforhodamine B assay; settings: UACC-62, 48 h; in short: as §2
IGROV-1 = experiment: Anticancer activity against human IGROV1 cells after 48 hrs by sulforhodamine B assay; settings: IGROV-1, 48 h; in short: as §1
OVCAR-5 = experiment: Anticancer activity against human OVCAR5 cells after 48 hrs by sulforhodamine B assay; settings: OVCAR-5, 48 h; in short: as §1
OVCAR-8 = experiment: Anticancer activity against human OVCAR8 cells after 48 hrs by sulforhodamine B assay; settings: OVCAR-8, 48 h; in short: as §1
SK-OV-3 = experiment: Anticancer activity against human SKOV3 cells after 48 hrs by sulforhodamine B assay; settings: SK-OV-3, 48 h; in short: as §1
786-0 = experiment: Anticancer activity against human 786-0 cells after 48 hrs by sulforhodamine B assay; settings: 786-0, 48 h; in short: as §1
CAKI-1 = experiment: Anticancer activity against human Caki1 cells after 48 hrs by sulforhodamine B assay; settings: CAKI-1, 48 h; in short: as §1
SN12C = experiment: Anticancer activity against human SN12C cells after 48 hrs by sulforhodamine B assay; in short: as §2
TK-10 = experiment: Anticancer activity against human TK10 cells after 48 hrs by sulforhodamine B assay; settings: TK-10, 48 h; in short: as §2
UO-31 = experiment: Anticancer activity against human UO31 cells after 48 hrs by sulforhodamine B assay; settings: UO-31, 48 h; in short: as §2
MCF7 = experiment: Anticancer activity against human MCF7 cells after 48 hrs by sulforhodamine B assay; settings: MCF7, 48 h; in short: as §1
NCI/ADR-RES = experiment: Anticancer activity against human NCI/ADR-RES cells after 48 hrs by sulforhodamine B assay; in short: as §1
MDA-MB-231 = experiment: Anticancer activity against human MDA-MB-231 cells after 48 hrs by sulforhodamine B assay; settings: MDA-MB-231, 48 h; in short: as §1
[1] = Anticancer activity against human Hs 578T cells after 48 hrs by sulforhodamine B assay; in short: as §1
MDA-MB-435 = experiment: Anticancer activity against human MDA-MB-435 cells after 48 hrs by sulforhodamine B assay; settings: MDA-MB-435, 48 h; in short: as §1
BT-549 = experiment: Anticancer activity against human BT549 cells after 48 hrs by sulforhodamine B assay; settings: BT-549, 48 h; in short: as §1
T47D = experiment: Anticancer activity against human T47D cells after 48 hrs by sulforhodamine B assay; in short: as §2
OVCAR-3 = experiment: Anticancer activity against human OVCAR-3 cells after 48 hrs by sulforhodamine B assay; settings: OVCAR-3, 48 h; in short: as §1

CC(NC(=O)Nc1nc2ccccc2s1)(C(F)(F)F)C(F)(F)F
GI50 (CCRF-CEM): 27.5 µM
GI50 (K562): 17 µM
GI50 (MOLT-4): 18.2 µM
GI50 (SR): 3.63 µM
GI50 (A549): 16.2 µM
GI50 (EKVX): 74.1 µM
GI50 (HOP-62): 31.6 µM
GI50 (HOP-92): 75.9 µM
GI50 (NCI-H322M): 26.9 µM
GI50 (NCI-H460): 24.5 µM
GI50 (COLO 205): 38 µM
GI50 (HCC 2998): 38.9 µM
GI50 (HCT-116): 41.7 µM
GI50 (KM12): 46.8 µM
GI50 (SW-620): 45.7 µM
GI50 (SF-268): 29.5 µM
GI50 (SF-295): 60.3 µM
GI50 (SF-539): 24.5 µM
GI50 (SNB-19): 24.5 µM
GI50 (U-251): 33.9 µM
GI50 (LOX IMVI): 36.3 µM
GI50 (M14): 37.2 µM
GI50 (SK-MEL-2): 30.2 µM
GI50 (SK-MEL-28): 72.4 µM
GI50 (SK-MEL-5): 49 µM
GI50 (UACC-257): 51.3 µM
GI50 (UACC-62): > 100 µM
GI50 (IGROV-1): 41.7 µM
GI50 (OVCAR-5): 81.3 µM
GI50 (OVCAR-8): 52.5 µM
GI50 (SK-OV-3): 52.5 µM
GI50 (786-0): 20.4 µM
GI50 (CAKI-1): 38.9 µM
GI50 (SN12C): 25.7 µM
GI50 (TK-10): 49 µM
GI50 (UO-31): 2.19 µM
GI50 (MCF7): 38 µM
GI50 (NCI/ADR-RES): > 100 µM
GI50 (MDA-MB-231): 34.7 µM
GI50 [1]: 18.6 µM
GI50 (MDA-MB-435): 41.7 µM
GI50 (BT-549): > 100 µM
GI50 (T47D): 38 µM

O=C(Nc1nccs1)NC(C(F)(F)F)C(F)(F)F
GI50 (K562): 36.3 µM
GI50 (MOLT-4): 40.7 µM
GI50 (SR): 24 µM
GI50 (A549): 60.3 µM
GI50 (EKVX): 41.7 µM
GI50 (HOP-62): > 100 µM
GI50 (HOP-92): 38 µM
GI50 (NCI-H322M): 87.1 µM
GI50 (NCI-H460): 34.7 µM
GI50 (COLO 205): 52.5 µM
GI50 (HCC 2998): 31.6 µM
GI50 (HCT-116): 38 µM
GI50 (KM12): 39.8 µM
GI50 (SW-620): > 100 µM
GI50 (SF-268): 29.5 µM
GI50 (SF-295): 43.7 µM
GI50 (SF-539): > 100 µM
GI50 (SNB-19): 49 µM
GI50 (U-251): 33.9 µM
GI50 (LOX IMVI): 58.9 µM
GI50 (M14): > 100 µM
GI50 (SK-MEL-2): 45.7 µM
GI50 (SK-MEL-28): > 100 µM
GI50 (SK-MEL-5): 38.9 µM
GI50 (UACC-257): 35.5 µM
GI50 (UACC-62): 63.1 µM
GI50 (IGROV-1): 95.5 µM
GI50 (OVCAR-3): 42.7 µM
GI50 (OVCAR-5): 91.2 µM
GI50 (OVCAR-8): 39.8 µM
GI50 (SK-OV-3): > 100 µM
GI50 (786-0): > 100 µM
GI50 (CAKI-1): 55 µM
GI50 (SN12C): 43.7 µM
GI50 (TK-10): 51.3 µM
GI50 (UO-31): 35.5 µM
GI50 (MCF7): 40.7 µM
GI50 (NCI/ADR-RES): 33.1 µM
GI50 (MDA-MB-231): 58.9 µM
GI50 [1]: 22.4 µM
GI50 (MDA-MB-435): 79.4 µM
GI50 (BT-549): 46.8 µM
GI50 (T47D): 45.7 µM

CNC(=O)Nc1ccccc1
GI50 (CCRF-CEM): 100 µM
GI50 (K562): 100 µM
GI50 (MOLT-4): 100 µM
GI50 (SR): 100 µM
GI50 (A549): 100 µM
GI50 (EKVX): 100 µM
GI50 (HOP-62): 100 µM
GI50 (HOP-92): 100 µM
GI50 (NCI-H322M): 100 µM
GI50 (NCI-H460): 100 µM
GI50 (COLO 205): 100 µM
GI50 (HCC 2998): 100 µM
GI50 (HCT-116): 100 µM
GI50 (KM12): 100 µM
GI50 (SW-620): 100 µM
GI50 (SF-268): 100 µM
GI50 (SF-295): 100 µM
GI50 (SF-539): 100 µM
GI50 (SNB-19): 100 µM
GI50 (U-251): 100 µM
GI50 (LOX IMVI): 100 µM
GI50 (M14): 100 µM
GI50 (SK-MEL-2): 100 µM
GI50 (SK-MEL-28): 100 µM
GI50 (SK-MEL-5): 100 µM
GI50 (UACC-257): 100 µM
GI50 (UACC-62): 100 µM
GI50 (IGROV-1): 100 µM
GI50 (OVCAR-3): 100 µM
GI50 (OVCAR-5): 100 µM
GI50 (OVCAR-8): 100 µM
GI50 (SK-OV-3): 100 µM
GI50 (786-0): 100 µM
GI50 (CAKI-1): 100 µM
GI50 (SN12C): 100 µM
GI50 (TK-10): 100 µM
GI50 (UO-31): 100 µM
GI50 (MCF7): 100 µM
GI50 (NCI/ADR-RES): 100 µM
GI50 (MDA-MB-231): 100 µM
GI50 [1]: 100 µM
GI50 (MDA-MB-435): 100 µM
GI50 (BT-549): 100 µM
GI50 (T47D): 100 µM
